From ChEMBL document CHEMBL1629583, “Establishment of in vitro susceptibility testing methodologies and comparative activities of piperacillin in combination with the penem {beta}-lactamase inhibitor BLI-489” (2009)
Converted amounts (≈) assume the structure as drawn.

Key:
Assay type in all cases: functional
[1] = test system: Haemophilus influenzae; assay: Antimicrobial activity against beta-lactamase-negative Haemophilus influenzae clinical isolate after 18 to 22 hrs by broth microdilution method
[2] = test system: Citrobacter koseri; assay: Antimicrobial activity against Citrobacter koseri clinical isolate after 18 to 22 hrs by broth microdilution method
[3] = test system: Providencia rettgeri; assay: Antimicrobial activity against Providencia rettgeri clinical isolate after 18 to 22 hrs by broth microdilution method
[4] = test system: Staphylococcus aureus; assay: Antimicrobial activity against methicillin-resistant Staphylococcus aureus clinical isolate after 18 to 22 hrs by broth microdilution method
[5] = test system: Escherichia coli; assay: Antimicrobial activity against Escherichia coli clinical isolate after 18 to 22 hrs by broth microdilution method
[6] = test system: Enterococcus faecium; assay: Antimicrobial activity against Enterococcus faecium clinical isolate after 18 to 22 hrs by broth microdilution method
[7] = test system: Acinetobacter calcoaceticus; assay: Antimicrobial activity against Acinetobacter calcoaceticus clinical isolate after 18 to 22 hrs by broth microdilution method
[8] = test system: Klebsiella pneumoniae; assay: Antimicrobial activity against AmpC- producing Klebsiella pneumoniae clinical isolate after 18 to 22 hrs by broth microdilution method
[9] = test system: Citrobacter freundii; assay: Antimicrobial activity against Citrobacter freundii clinical isolate after 18 to 22 hrs by broth microdilution method
[10] = test system: Enterococcus faecalis; assay: Antimicrobial activity against vancomycin-resistant Enterococcus faecalis clinical isolate after 18 to 22 hrs by broth microdilution method
[11] = test system: Haemophilus parainfluenzae; assay: Antimicrobial activity against Haemophilus parainfluenzae clinical isolate after 18 to 22 hrs by broth microdilution method
[12] = test system: Acinetobacter baumannii; assay: Antimicrobial activity against Acinetobacter baumannii clinical isolate after 18 to 22 hrs by broth microdilution method
[13] = test system: Streptococcus pneumoniae; assay: Antimicrobial activity against penicillin-susceptible Streptococcus pneumoniae clinical isolate after 18 to 22 hrs by broth microdilution method
[14] = test system: Acinetobacter johnsonii; assay: Antimicrobial activity against Acinetobacter johnsonii clinical isolate after 18 to 22 hrs by broth microdilution method
[15] = test system: Streptococcus agalactiae; assay: Antimicrobial activity against Streptococcus agalactiae clinical isolate after 18 to 22 hrs by broth microdilution method
[16] = test system: Peptostreptococcus anaerobius; assay: Antimicrobial activity against Peptostreptococcus anaerobius clinical isolate after 18 to 22 hrs by broth microdilution method
[17] = test system: Enterococcus avium; assay: Antimicrobial activity against Enterococcus avium clinical isolate after 18 to 22 hrs by broth microdilution method in presence of beta-lactamase inhibitor Tazobactam
Summary of the method: (§1)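 Piperacillin-tazobactam was tested on recent clinical isolates by CLSI broth microdilution in Mueller-Hinton II broth, with tazobactam at constant 4 μg/ml. Wells held 10^5 CFU/ml and were incubated 18 to 22 h at 35°C in ambient air. MIC was the lowest concentration with no growth visible to the unaided eye.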

[18] = test system: Clostridium perfringens; assay: Antimicrobial activity against Clostridium perfringens clinical isolate after 18 to 22 hrs by broth microdilution method
[19] = test system: Enterobacter cloacae; assay: Antimicrobial activity against Enterobacter cloacae clinical isolate after 18 to 22 hrs by broth microdilution method in presence of beta-lactamase inhibitor BLI-489
Summary of the method: (§2)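 CLSI broth microdilution in Mueller-Hinton II broth. Piperacillin serial dilutions were combined with BLI-489 held constant at 4 μg/ml. Inoculum was 10^5 CFU/ml. Plates were incubated 18 to 22 h at 35°C in ambient air. MIC was the lowest concentration completely inhibiting growth seen by the unaided eye. Piperacillin-tazobactam interpretive criteria were applied.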

[20] = test system: Parvimonas micra; assay: Antimicrobial activity against Peptostreptococcus micros clinical isolate after 18 to 22 hrs by broth microdilution method
[21] = test system: Escherichia coli; assay: Antimicrobial activity against class A extended spectrum beta-lactamase- and class D OXA- producing Escherichia coli clinical isolate after 18 to 22 hrs by broth microdilution method in presence of beta-lactamase inhibitor Tazobactam
[22] = test system: Acinetobacter haemolyticus; assay: Antimicrobial activity against Acinetobacter haemolyticus clinical isolate after 18 to 22 hrs by broth microdilution method in presence of beta-lactamase inhibitor BLI-489; summary of the method: as §2
[23] = test system: Klebsiella aerogenes; assay: Antimicrobial activity against AmpC beta-lactamase-producing Enterobacter aerogenes clinical isolate after 18 to 22 hrs by broth microdilution method in presence of beta-lactamase inhibitor BLI-489; summary of the method: as §2
[24] = test system: Proteus vulgaris; assay: Antimicrobial activity against Proteus vulgaris clinical isolate after 18 to 22 hrs by broth microdilution method in presence of beta-lactamase inhibitor BLI-489
Summary of the method: (§3)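 CLSI broth microdilution in Mueller-Hinton II broth. Serial dilutions of piperacillin were tested with BLI-489 held at a constant 4 μg/ml. Inoculum was 10^5 CFU/ml. Plates were incubated 18 to 22 h at 35°C in ambient air. MIC was the lowest concentration giving complete growth inhibition by unaided eye.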

[25] = test system: Klebsiella pneumoniae; assay: Antimicrobial activity against AmpC- producing Klebsiella pneumoniae clinical isolate after 18 to 22 hrs by broth microdilution method in presence of beta-lactamase inhibitor BLI-489; summary of the method: as §2
[26] = test system: Staphylococcus haemolyticus; assay: Antimicrobial activity against Staphylococcus haemolyticus clinical isolate after 18 to 22 hrs by broth microdilution method in presence of beta-lactamase inhibitor Tazobactam
Summary of the method: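 Piperacillin-tazobactam was tested by CLSI broth microdilution in Mueller-Hinton II broth against clinical isolates. Inoculum was 10^5 CFU/ml, with 18 to 22 h incubation at 35°C in ambient air. MIC was read as the lowest concentration completely inhibiting visible growth.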

[27] = test system: Bacteroides uniformis; assay: Antimicrobial activity against Bacteroides uniformis clinical isolate after 18 to 22 hrs by broth microdilution method in presence of beta-lactamase inhibitor Tazobactam
[28] = test system: Serratia marcescens; assay: Antimicrobial activity against AmpC beta-lactamase-producing Serratia marcescens clinical isolate after 18 to 22 hrs by broth microdilution method in presence of beta-lactamase inhibitor Tazobactam; summary of the method: as §1
[29] = test system: Enterococcus faecium; assay: Antimicrobial activity against Enterococcus faecium clinical isolate after 18 to 22 hrs by broth microdilution method in presence of beta-lactamase inhibitor BLI-489; summary of the method: as §3
[30] = test system: Staphylococcus epidermidis; assay: Antimicrobial activity against methicillin-resistant Staphylococcus epidermidis clinical isolate after 18 to 22 hrs by broth microdilution method in presence of beta-lactamase inhibitor BLI-489
Summary of the method: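 CLSI broth microdilution in Mueller-Hinton II broth. Antibiotic in serial dilution with the β-lactamase inhibitor held at a constant 4 μg/ml. Inoculum 10^5 CFU/ml. Incubated 18 to 22 h at 35°C in ambient air.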

Work on `C[C@H]1COc2c(N3CCN(C)CC3)c(F)cc3c(=O)c(C(=O)O)cn1c23.C[C@H]1COc2c(N3CCN(C)CC3)c(F)cc3c(=O)c(C(=O)O)cn1c23.O` [LEVOFLOXACIN] yielded an MIC [1] of no more than 0.015 µg/mL, an MIC50 [1] of no more than 0.015 µg/mL and an MIC90 [1] of no more than 0.015 µg/mL. The MIC50 [2] was 0.03 µg/mL, the MIC90 [2] was 0.06 µg/mL and the MIC50 [3] was 1 µg/mL. The MIC90 [3] was 16 µg/mL, the MIC50 [4] was 4 µg/mL and the MIC90 [4] was greater than 16 µg/mL. It also gave an MIC50 [5] of 0.03 µg/mL, an MIC90 [5] of 8 µg/mL and an MIC50 [6] of 4 µg/mL. It also gave an MIC90 [6] greater than 16 µg/mL, an MIC50 [7] of 8 µg/mL and an MIC90 [7] of 16 µg/mL. For the same compound, the MIC50 [8] was 2 µg/mL, the MIC90 [8] was greater than 16 µg/mL and the MIC50 [9] was 0.12 µg/mL. It also gave an MIC90 [9] of 2 µg/mL, an MIC50 [10] of 2 µg/mL and an MIC [11] of no more than 0.015 µg/mL. The MIC50 [11] was no more than 0.015 µg/mL, the MIC90 [11] was 0.06 µg/mL and the MIC50 [12] was 8 µg/mL. It also gave an MIC90 [12] of 16 µg/mL, an MIC50 [13] of 1 µg/mL and an MIC90 [13] of 1 µg/mL. For the same compound, the MIC50 [14] was 0.12 µg/mL, the MIC90 [14] was 2 µg/mL and the MIC50 [15] was 1 µg/mL. For the same compound, the MIC90 [15] was 1 µg/mL.
Compound `CCN1CCN(C(=O)N[C@@H](C(=O)N[C@@H]2C(=O)N3[C@@H]2SC(C)(C)[C@@H]3C(=O)O)c2ccccc2)C(=O)C1=O` [PIPERACILLIN] has an MIC50 [1] of 0.015 µg/mL (≈ 0.029 µM), an MIC90 [1] of 0.03 µg/mL (≈ 0.058 µM) and an MIC50 [16] of 0.06 µg/mL (≈ 0.116 µM). For the same compound, the MIC90 [16] was 0.06 µg/mL (≈ 0.116 µM), the MIC50 [17] was 16 µg/mL and the MIC90 [17] was 64 µg/mL. For the same compound, the MIC50 [18] was 0.06 µg/mL (≈ 0.116 µM), the MIC90 [18] was 0.25 µg/mL (≈ 0.483 µM) and the MIC50 [19] was 2 µg/mL. The MIC90 [19] was 16 µg/mL, the MIC50 [2] was 32 µg/mL (≈ 61.8 µM) and the MIC90 [2] was greater than 128 µg/mL. The MIC50 [3] was 2 µg/mL (≈ 3.86 µM), the MIC50 [4] was greater than 128 µg/mL and the MIC50 [20] was 0.12 µg/mL (≈ 0.232 µM). For the same compound, the MIC90 [20] was 0.25 µg/mL (≈ 0.483 µM), the MIC50 [5] was 2 µg/mL (≈ 3.86 µM) and the MIC90 [5] was greater than 128 µg/mL. It also gave an MIC50 [6] of 32 µg/mL (≈ 61.8 µM), an MIC90 [6] greater than 128 µg/mL and an MIC50 [7] greater than 128 µg/mL. For the same compound, the MIC90 [7] was greater than 128 µg/mL, the MIC50 [21] was 1 µg/mL and the MIC90 [21] was 2 µg/mL. It also gave an MIC50 [22] of 4 µg/mL, an MIC90 [22] of 16 µg/mL and an MIC50 [23] of 2 µg/mL. The MIC90 [23] was 8 µg/mL, the MIC50 [24] was 0.5 µg/mL and the MIC90 [24] was 1 µg/mL. For the same compound, the MIC50 [8] was greater than 128 µg/mL, the MIC90 [8] was greater than 128 µg/mL and the MIC50 [9] was 4 µg/mL (≈ 7.73 µM). For the same compound, the MIC90 [9] was greater than 128 µg/mL, the MIC50 [25] was 16 µg/mL and the MIC90 [25] was greater than 128 µg/mL. For the same compound, the MIC50 [26] was 32 µg/mL, the MIC90 [26] was greater than 128 µg/mL and the MIC50 [27] was 0.5 µg/mL. For the same compound, the MIC90 [27] was 4 µg/mL, the MIC50 [10] was 2 µg/mL (≈ 3.86 µM) and the MIC90 [10] was greater than 128 µg/mL. It also gave an MIC50 [11] of 0.06 µg/mL (≈ 0.116 µM), an MIC90 [11] of 0.5 µg/mL (≈ 0.966 µM) and an MIC50 [12] greater than 128 µg/mL. For the same compound, the MIC90 [12] was greater than 128 µg/mL, the MIC50 [13] was 0.015 µg/mL (≈ 0.029 µM) and the MIC90 [13] was 0.03 µg/mL (≈ 0.058 µM). It also gave an MIC50 [28] of 8 µg/mL, an MIC90 [28] of 16 µg/mL and an MIC50 [29] of 4 µg/mL. For the same compound, the MIC90 [29] was greater than 128 µg/mL, the MIC50 [14] was 4 µg/mL (≈ 7.73 µM) and the MIC90 [14] was 128 µg/mL (≈ 247 µM). It also gave an MIC50 [30] of 0.5 µg/mL, an MIC90 [30] of 8 µg/mL and an MIC50 [15] of 0.12 µg/mL (≈ 0.232 µM). For the same compound, the MIC90 [15] was 0.25 µg/mL (≈ 0.483 µM).
